Article PMC8167812 (Cell reports, 2021)

Key:
Clr4-SET = Clr4-SET (Schizosaccharomyces pombe, UniProt O60016); experiment: Thermal shift assay, Clr4-SET; assay type: binding, fission yeast (S. pombe); details: without peptide, SYPRO orange, Figure S3C
Method in brief: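 Clr4 SET domain (residues 190–490) was expressed in Rosetta E. coli and purified on Talon resin. Protein at 3 μM was mixed with 150 μM SAM in 50 mM Tris pH 8.0, 1 mM EDTA and 0.5 mM DTT, held 10 min at room temperature then 10 min on ice. SYPRO orange was added and the sample ramped 25–99 °C in 1 °C steps over 75 min. Curves were min–max normalised; samples were run in duplicate.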

TetR-Clr4 at tetO = experiment: ChIP analysis of TetR-Clr4 release from tetO after tetracycline addition; assay type: cell-based, fission yeast (S. pombe); details: tetracycline 10 μM

Chain of Clr4-SET (O60016 190-490): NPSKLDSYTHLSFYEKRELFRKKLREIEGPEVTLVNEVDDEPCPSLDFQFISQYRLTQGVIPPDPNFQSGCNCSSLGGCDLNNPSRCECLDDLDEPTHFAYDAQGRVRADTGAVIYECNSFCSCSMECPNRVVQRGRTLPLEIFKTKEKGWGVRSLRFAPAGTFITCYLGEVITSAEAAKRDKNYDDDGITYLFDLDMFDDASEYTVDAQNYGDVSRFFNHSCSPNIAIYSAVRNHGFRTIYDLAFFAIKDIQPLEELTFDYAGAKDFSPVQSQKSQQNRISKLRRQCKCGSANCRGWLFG

| SMILES | thermal stability of Clr4 on addition of SAM alone (Clr4-SET) | release of TetR-Clr4 from tetO (TetR-Clr4 at tetO; hht3-K9M cells, samples at 5, 10, and 20 minutes) | time in which most TetR-Clr4 is released from tetO (TetR-Clr4 at tetO; 30°C, ChIP-qPCR normalized to act1+) [min] |
| --- | --- | --- | --- |
| C[S+](CC[C@H](N)C(=O)[O-])C[C@H]1O[C@@H](n2cnc3c(N)ncnc32)[C@H](O)[C@@H]1O (stereo partly drawn) [SAM, S-adenosyl-methionine] | greater thermal stability of Clr4 |  |  |
| CN(C)[C@@H]1C(O)=C(C(N)=O)C(=O)[C@@]2(O)C(O)=C3C(=O)c4c(O)cccc4[C@@](C)(O)[C@H]3C[C@@H]12 [tetracycline] |  | a delay in the release of TetR-Clr4 | ≤ 5 |
